Only some compounds are listed: those with a hit (about 1.5% of all), similar ones and a draw of the others.
LANA-H2B inh: blockers of LANA interaction with H2A/H2B – biochemical, FP readout, HTS, primary screen; cell-free LANA-H2A/H2B peptide, fluorescence polarization; inhibition, % (no concentration beside the values); AID 2629, 2010; Protein LANA1 (Human herpesvirus 8 type P (isolate GK18)), Q9QR71; 320,000 tested, 0.6% active; in the data active means inhibition mostly above about 10%, no sharp cut-off; inactive means mostly below about 6.7%
Target sequence (Q9QR71 whole entry, looked up): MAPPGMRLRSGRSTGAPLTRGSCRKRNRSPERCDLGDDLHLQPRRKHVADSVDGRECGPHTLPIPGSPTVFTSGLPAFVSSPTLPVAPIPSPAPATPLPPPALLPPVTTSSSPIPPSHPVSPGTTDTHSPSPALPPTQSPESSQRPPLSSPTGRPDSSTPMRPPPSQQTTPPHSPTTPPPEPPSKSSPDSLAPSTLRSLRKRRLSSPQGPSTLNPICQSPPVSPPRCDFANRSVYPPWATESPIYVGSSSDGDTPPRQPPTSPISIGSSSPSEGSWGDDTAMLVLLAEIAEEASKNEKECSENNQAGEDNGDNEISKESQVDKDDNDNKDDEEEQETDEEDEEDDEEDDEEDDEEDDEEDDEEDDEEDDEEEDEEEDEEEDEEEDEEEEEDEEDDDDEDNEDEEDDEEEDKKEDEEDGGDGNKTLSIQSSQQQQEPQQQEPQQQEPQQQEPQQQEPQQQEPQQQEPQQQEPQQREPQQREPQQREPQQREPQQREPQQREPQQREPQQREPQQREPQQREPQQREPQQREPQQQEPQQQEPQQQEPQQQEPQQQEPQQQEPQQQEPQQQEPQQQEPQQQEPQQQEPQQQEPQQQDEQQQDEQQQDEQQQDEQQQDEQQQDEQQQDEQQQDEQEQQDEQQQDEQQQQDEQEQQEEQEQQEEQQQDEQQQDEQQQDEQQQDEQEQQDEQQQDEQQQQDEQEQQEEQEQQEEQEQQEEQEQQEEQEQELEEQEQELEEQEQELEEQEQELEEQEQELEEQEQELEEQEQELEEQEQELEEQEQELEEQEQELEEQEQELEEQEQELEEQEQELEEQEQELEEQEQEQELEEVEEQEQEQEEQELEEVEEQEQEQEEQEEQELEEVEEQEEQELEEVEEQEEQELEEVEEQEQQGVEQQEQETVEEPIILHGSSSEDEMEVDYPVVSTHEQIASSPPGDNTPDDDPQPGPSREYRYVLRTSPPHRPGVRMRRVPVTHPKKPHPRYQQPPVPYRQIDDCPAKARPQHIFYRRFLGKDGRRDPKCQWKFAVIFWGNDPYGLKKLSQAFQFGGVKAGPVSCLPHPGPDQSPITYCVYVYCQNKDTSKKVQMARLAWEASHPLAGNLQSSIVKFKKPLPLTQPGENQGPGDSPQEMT
DSG3 Ab inh: inhibitors of pemphigus antibody binding to DSG3, primary screen, biochemical, bead-based, flow cytometry, scFv-GFP. binding (percent of control), % at 10 µM. AID 588358, 2011. DSG3-coupled beads, scFv-anti-DSG3-GFP binding; active compounds read low. 310,000 tested, 0.48% active;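 active means binding more than 3 SD below its plate's average and above zero; inconclusive means below that plate limit but binding exactly zero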;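 further: hits lower antibody fragment binding to DSG3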
Arrestin-AP2 inh: inhibitors of beta-arrestin/AP2 binding, primary screen, biochemical, GPCR trafficking, flow cytometry. beta-arrestin 1 C-terminal peptide binding to AP2 beta2-adaptin appendage (human). FITC-arrestin peptide / GST-AP2 beads; AP2 beta2 appendage carries R879A mutation. inhibition, % at 10 µM. 340,000 tested, 0.31% active. AID 504490, 2011;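 active means inhibition above a set limit, near 3 SD of compounds lacking own fluorescence, cut at about 54% in these data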
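System: GST-AP2 R879A bound to glutathione beads, E. coli-expressed. Also added: 50 nM FITC-arrestin peptide. Schedule: compound with beads 12 min RT, then probe 1 h RT. Signal: bead flow cytometry, FITC channel. Read-out basis: percent response.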
HDAC3 inh: HDAC3 deacetylase inhibitors, primary screen, biochemical, fluorescence, cell-free homogeneous; Histone deacetylase 3 (Homo sapiens), O15379; recombinant HDAC3, fluorogenic peptide/trypsin coupled; inhibition, % at 8.3 µM; 320,000 tested, 0.15% active; in the data active means inhibition above about 26%, passing the limit was not always enough; inconclusive means no clear call, values can overlap the other calls
T cell modulator: modulators of CD8 T cell-vesicle binding, primary screen, mouse 2C CD8+ T cells, flow cytometry. 2C CD8+ T cell-vesicle binding; active compounds read low. response (vesicle binding), % at 7 µM. 330,000 tested, 0.068% active;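 active means response, share of CD8 T cells binding vesicles, and their 90th percentile fluorescence all below set limits, cut at about 80% in these data, passing the limit was not always enough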;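 further: values below 100% mean blocked vesicle binding to the CD8+ T cells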
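Test system: purified 2C TCR transgenic mouse naive CD8+ T cells. Probe or stimulus: QL9-peptide-loaded Drosophila micro-vesicles bearing Ld, ICAM-1 and B7-1. Incubation: binding step 1.5 h, 37 °C, antibody labelling 20 min, ice. Measured by: flow cytometry of vesicle-bound cells.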
Arr-AP2 CP1: inhibitors of arrestin peptide binding to AP2, confirmation, biochemical, cherry pick 1, flow cytometry beads; shares compounds with Arrestin-AP2 inh; GST-AP2 beads, FITC arrestin peptide binding; GST-fused beta2-adaptin appendage, R879A mutant; inhibition, % at 10 µM; 1,300 tested, 2% active;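 active means inhibition above a set limit, roughly 3 SD of non-fluorescent compound noise, cut at about 38% in these data; inactive means inhibition at or below that limit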;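 further: loss of bead fluorescence from 50 nM FITC arrestin peptide bound to appendage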
GST-FITC bead: GST-fluorescein capture on glutathione beads, confirmation, artefact control for arrestin-AP2 inhibitor project, biochemical, cherry pick 1, flow cytometry; inhibition, % at 10 µM; GST-fluorescein binding to GSH beads, fluorescence, counter-screen; shares compounds with Arrestin-AP2 inh; 1,300 tested, 2% active;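 active means inhibition above 50%, about 3 SD of the inhibition seen with non-fluorescent compounds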;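 further: fluorescein maleimide labelled GST captured on 4 micron glutathione beads; higher means more loss of bead fluorescence from quenching or blocked binding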
Large screens that a line does not name were inactive (follow-up assays come after a bar, where shown).

COc1ccc(C)cc1S(=O)(=O)N1CCC(C(=O)NC2CCCC2)CC1	none
CCOC(=O)C1=C(COC(=O)CC(C)c2ccccc2)NC(=O)NC1C (stereo not drawn)	none (no result: DSG3 Ab inh) | Arr-AP2 CP1 inactive | GST-FITC bead inactive
O=C1c2c(O)cccc2C(C2OC(CO)[C@@H](O)[C@H](O)[C@H]2O)c2cc(CO)cc(O)c21 (stereo partly drawn)	none
CCCOc1ccc(C(=O)NC(=S)N2CCN(c3ncc4c(=O)c(C(=O)O)cn(CC)c4n3)CC2)cc1	none (no result: LANA-H2B inh, Arrestin-AP2 inh, HDAC3 inh, T cell modulator)
CCCN1CCN(C(=O)C2CCN(S(=O)(=O)c3ccc4c(c3)NC(=O)C(C)S4)CC2)CC1 (stereo not drawn)	none
COc1ccccc1C(=O)NCCC(=O)N1CCN(C(C)=O)CC1	Arrestin-AP2 inh 61 | Arr-AP2 CP1 inactive | GST-FITC bead inactive
O=C(NCCc1ccc(S(=O)(=O)N2CCCC2)cc1)c1cccs1	Arrestin-AP2 inh 87 | Arr-AP2 CP1 inactive | GST-FITC bead inactive
CC1=C(C(=O)OC(C)C)C(c2cccs2)NC(=O)N1 (stereo not drawn)	none
CCOc1cccc2sc(NC(=O)CCS(=O)(=O)c3ccccc3)nc12	none
COc1ccc(S(=O)(=O)NC2CCCCC2)cc1-n1cnnn1	Arrestin-AP2 inh 56 | Arr-AP2 CP1 inactive | GST-FITC bead inactive
CCN(CC)C(=O)C1=C(C)N(CCC2=CCCCC2)C(=O)C(CC(=O)NCCN2CCOCC2)C1 (stereo not drawn)	none (no result: LANA-H2B inh, Arrestin-AP2 inh, HDAC3 inh, T cell modulator)
CC1CC(C)CN(C(=O)COC(=O)COc2ccc(C#N)cc2)C1 (stereo not drawn)	none
CN(C)c1ccc(C(=O)/C=C/c2ccc(Br)cc2)cc1	Arrestin-AP2 inh 98 | Arr-AP2 CP1 38 | GST-FITC bead 190
O=c1c2ccccc2sn1-c1ccc(S(=O)(=O)N2CCCCC2)cc1	none
O=C(O)c1cc2nc(-c3ccccc3)cc(C(F)(F)F)n2n1	none
CN(Cc1cccc(F)c1)C(=O)c1ccc(S(=O)(=O)N2CCOCC2)cc1	Arrestin-AP2 inh 63 | Arr-AP2 CP1 inactive | GST-FITC bead inactive
O=C(NCCc1ccc(C(F)(F)F)cc1)C1CCC(=O)N(CCCc2ccccc2)C1 (stereo not drawn)	none (no result: DSG3 Ab inh) | Arr-AP2 CP1 inactive | GST-FITC bead inactive
COc1ccc(Nc2nc(N/N=C/c3ccc(N(C)C)cc3)nc(C)c2[N+](=O)[O-])cc1	Arrestin-AP2 inh 103 | Arr-AP2 CP1 inactive | GST-FITC bead inactive
CCn1c(=O)n(CC)c2cc(N3CCCC3)c(NC(=O)c3ccccc3)cc21	none | Arr-AP2 CP1 inactive | GST-FITC bead inactive
CC(C)(C)c1ccc(OCCCC(=O)NNC(=O)c2ccccc2O)cc1	none (no result: HDAC3 inh)
Cc1ccc(NC(=O)NC(=O)CN2CCCC2c2ccc3c(c2)OCCO3)cc1C (stereo not drawn)	none (no result: DSG3 Ab inh)
CC(C)(C)OC(=O)C[C@@H]1C/C=C\C[C@@H](CC(=O)N(CCO)Cc2ccccc2)C(=O)N[C@@H](c2ccccc2)COC1=O	none
O=C(NCCC1=CCCCC1)c1cc(COc2c(F)cccc2F)on1	none
CCNC(=O)N(CC)C[C@H]1N[C@@](C)(C(=O)OC)[C@H]2C(=O)N(Cc3ccccc3)C(=O)[C@@H]12	none
Cc1sc2nc(CN3CCOCC3)nc(N3CCOCC3)c2c1C	Arrestin-AP2 inh 58 | Arr-AP2 CP1 inactive | GST-FITC bead inactive
COCCCN(Cc1ccco1)C(=O)c1cc2c(s1)-c1ccc(Cl)cc1S(=O)(=O)C2	none
CCN(CC)CCn1c(NS(=O)(=O)c2ccc(C)cc2)nc2ccccc21	none
Cc1noc(C)c1NC(=O)N(C)C[C@@H]1Oc2ccc(NC(=O)Cc3cn(C)c4ccccc34)cc2CC(=O)N([C@H](C)CO)C[C@@H]1C	none (no result: Arrestin-AP2 inh)
COc1cc2c(cc1NC(=O)C(C)NCc1ccccc1)oc1ccccc12 (stereo not drawn)	none | Arr-AP2 CP1 inactive | GST-FITC bead inactive
Cc1ccccc1-c1nnc(SCC(=O)Nc2ccc3c(c2)OCCO3)n1N	none
O=C(NC1CCCCCC1)c1cc(S(=O)(=O)N2CCOCC2)ccc1N1CCCCC1	none (no result: DSG3 Ab inh) | Arr-AP2 CP1 inactive | GST-FITC bead inactive
COC(=O)Cn1c(=NC(=O)c2cc(-c3cccs3)nc3ccccc23)sc2cc(S(N)(=O)=O)ccc21	Arrestin-AP2 inh 63 | Arr-AP2 CP1 inactive | GST-FITC bead inactive
Cc1nc2ccc(NC(=S)NC3CCCCC3)cc2nc1C	Arrestin-AP2 inh 55 | Arr-AP2 CP1 inactive | GST-FITC bead inactive
O=C(OCn1nnc2ccccc2c1=O)c1ccc(F)c(S(=O)(=O)N2CCOCC2)c1	none (no result: LANA-H2B inh, Arrestin-AP2 inh, HDAC3 inh, T cell modulator)
COc1ccc(C(=O)N2CCc3ccc(NC(=O)c4ccccn4)cc3C2)cc1F	none (no result: LANA-H2B inh, HDAC3 inh, T cell modulator)
CC(NC(=O)C1CCC(C(=O)NC(C)c2ccccc2)CC1)c1ccccc1 (stereo not drawn)	none
CCNC(=O)C(=O)NCc1ccncc1	Arrestin-AP2 inh 62 | Arr-AP2 CP1 inactive | GST-FITC bead inactive
CCN(Cc1ccccc1)C(=O)c1c(-c2ccccc2Cl)noc1C	none
CC1CCCN(S(=O)(=O)c2ccc(NC(=O)Cc3ccc(S(=O)(=O)N4CCOCC4)s3)cc2)C1 (stereo not drawn)	none
N#Cc1ccccc1OCC(=O)N1CCN(S(=O)(=O)c2ccc(Cl)cc2)CC1	none
O=C(c1cnn2c(C(F)F)cc(-c3ccccc3)nc12)N1CCCc2ccccc21	none | Arr-AP2 CP1 inactive | GST-FITC bead inactive
Cc1nnc(SCCn2c(Br)nc3c2c(=O)[nH]c(=O)n3C)s1	Arrestin-AP2 inh 95 | Arr-AP2 CP1 inactive | GST-FITC bead inactive
O=C(c1cnn2c(C(F)(F)F)cc(-c3ccccc3)nc12)N1CCCc2ccccc21	none | Arr-AP2 CP1 inactive | GST-FITC bead inactive
COc1cc2c(cc1NC(=O)CN(C)Cc1ccc(OC)c(OC)c1)oc1ccccc12	none | Arr-AP2 CP1 inactive | GST-FITC bead inactive
O=C(Nc1ccccc1C(=O)O)c1ccc(NC(=O)C2CCCCC2)cc1	none

Source: PubChem
